Experimental data as given in ChEMBL document CHEMBL5058577, “EUbOPEN Chemogenomics Library 2 (Multiplex)” (2022).

Test system: U2OS
Assay: Multiplex assay against U2OS
Assay type: toxicity, cell-based
Conditions: human
Method in brief: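 Cells stained live at seeding with Hoechst33342, BioTracker Green Microtubule Cytoskeleton Dye, MitoTracker Red and Annexin V Alexa Fluor 680 were imaged on a CQ1 microscope at 37°C and 5% CO2 after compound addition. Their classification by CellPathfinder machine-learning gating ran from Hoechst high-intensity objects versus normal cells, to healthy, pyknosed or fragmented nuclei among normal cells, to mitotic or apoptotic among pyknosed cells. Tubulin, mitochondrial-mass and membrane-permeability phenotypes are per cents of healthy-nucleus cells.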

[1] = 12 h, 1 µM, compound concentration 1 uM, replicate 1
[2] = 12 h, 1 µM, compound concentration 1 uM, replicate 2
[3] = 12 h, 10 µM, compound concentration 10 uM, replicate 1
[4] = 12 h, 10 µM, compound concentration 10 uM, replicate 2
[5] = 24 h, 1 µM, compound concentration 1 uM, replicate 1
[6] = 24 h, 1 µM, compound concentration 1 uM, replicate 2
[7] = 24 h, 10 µM, compound concentration 10 uM, replicate 1
[8] = 24 h, 10 µM, compound concentration 10 uM, replicate 2
[9] = 48 h, 1 µM, compound concentration 1 uM, replicate 1
[10] = 48 h, 1 µM, compound concentration 1 uM, replicate 2
[11] = 48 h, 10 µM, compound concentration 10 uM, replicate 1
[12] = 48 h, 10 µM, compound concentration 10 uM, replicate 2

CCCCCCNC(=O)Nc1ccc(S(=O)(=O)Nc2ccc(CCNC[C@H](O)COc3ccc(O)cc3)cc2)cc1 [L-755507]
Population Apoptotic (%) [1]: 86%
Population Fragmented Nuclei (%) [1]: 22%
Population Healthy Nuclei (%) [1]: 67%
Population Hoechst High Intensity Objects (%) [1]: 4%
Population Membrane Permeable-Phenotype (%) [1]: 4%
Population Mitochondria Different-Phenotype (%) [1]: 4%
Population Mitotic Cells (%) [1]: 13%
Population Normal (%) [1]: 95%
Population Pyknosed Nuclei (%) [1]: 9%
Population Tubulin-Different-Phenotype (%) [1]: 4%
Total Cell Count [1]: 231
Population Apoptotic (%) [2]: 100%
Population Fragmented Nuclei (%) [2]: 18%
Population Healthy Nuclei (%) [2]: 75%
Population Hoechst High Intensity Objects (%) [2]: 0%
Population Membrane Permeable-Phenotype (%) [2]: 10%
Population Mitochondria Different-Phenotype (%) [2]: 1%
Population Mitotic Cells (%) [2]: 0%
Population Normal (%) [2]: 99%
Population Pyknosed Nuclei (%) [2]: 5%
Population Tubulin-Different-Phenotype (%) [2]: 5%
Total Cell Count [2]: 120
Population Apoptotic (%) [3]: 60%
Population Fragmented Nuclei (%) [3]: 31%
Population Healthy Nuclei (%) [3]: 59%
Population Hoechst High Intensity Objects (%) [3]: 3%
Population Membrane Permeable-Phenotype (%) [3]: 13%
Population Mitochondria Different-Phenotype (%) [3]: 11%
Population Mitotic Cells (%) [3]: 40%
Population Normal (%) [3]: 96%
Population Pyknosed Nuclei (%) [3]: 9%
Population Tubulin-Different-Phenotype (%) [3]: 10%
Total Cell Count [3]: 282
Population Apoptotic (%) [4]: 72%
Population Fragmented Nuclei (%) [4]: 19%
Population Healthy Nuclei (%) [4]: 72%
Population Hoechst High Intensity Objects (%) [4]: 2%
Population Membrane Permeable-Phenotype (%) [4]: 19%
Population Mitochondria Different-Phenotype (%) [4]: 15%
Population Mitotic Cells (%) [4]: 27%
Population Normal (%) [4]: 97%
Population Pyknosed Nuclei (%) [4]: 8%
Population Tubulin-Different-Phenotype (%) [4]: 15%
Total Cell Count [4]: 140
Population Apoptotic (%) [5]: 83%
Population Fragmented Nuclei (%) [5]: 22%
Population Healthy Nuclei (%) [5]: 66%
Population Hoechst High Intensity Objects (%) [5]: 4%
Population Membrane Permeable-Phenotype (%) [5]: 5%
Population Mitochondria Different-Phenotype (%) [5]: 5%
Population Mitotic Cells (%) [5]: 16%
Population Normal (%) [5]: 95%
Population Pyknosed Nuclei (%) [5]: 11%
Population Tubulin-Different-Phenotype (%) [5]: 3%
Total Cell Count [5]: 285
Population Apoptotic (%) [6]: 92%
Population Fragmented Nuclei (%) [6]: 23%
Population Healthy Nuclei (%) [6]: 67%
Population Hoechst High Intensity Objects (%) [6]: 2%
Population Membrane Permeable-Phenotype (%) [6]: 11%
Population Mitochondria Different-Phenotype (%) [6]: 1%
Population Mitotic Cells (%) [6]: 7%
Population Normal (%) [6]: 97%
Population Pyknosed Nuclei (%) [6]: 9%
Population Tubulin-Different-Phenotype (%) [6]: 5%
Total Cell Count [6]: 143
Population Apoptotic (%) [7]: 85%
Population Fragmented Nuclei (%) [7]: 25%
Population Healthy Nuclei (%) [7]: 65%
Population Hoechst High Intensity Objects (%) [7]: 2%
Population Membrane Permeable-Phenotype (%) [7]: 7%
Population Mitochondria Different-Phenotype (%) [7]: 4%
Population Mitotic Cells (%) [7]: 14%
Population Normal (%) [7]: 97%
Population Pyknosed Nuclei (%) [7]: 9%
Population Tubulin-Different-Phenotype (%) [7]: 3%
Total Cell Count [7]: 307
Population Apoptotic (%) [8]: 88%
Population Fragmented Nuclei (%) [8]: 14%
Population Healthy Nuclei (%) [8]: 79%
Population Membrane Permeable-Phenotype (%) [8]: 9%
Population Mitochondria Different-Phenotype (%) [8]: 5%
Population Mitotic Cells (%) [8]: 11%
Population Pyknosed Nuclei (%) [8]: 6%
Population Tubulin-Different-Phenotype (%) [8]: 6%
Total Cell Count [8]: 149
Population Apoptotic (%) [9]: 78%
Population Fragmented Nuclei (%) [9]: 14%
Population Healthy Nuclei (%) [9]: 74%
Population Hoechst High Intensity Objects (%) [9]: 1%
Population Membrane Permeable-Phenotype (%) [9]: 6%
Population Mitochondria Different-Phenotype (%) [9]: 3%
Population Mitotic Cells (%) [9]: 21%
Population Normal (%) [9]: 98%
Population Pyknosed Nuclei (%) [9]: 11%
Population Tubulin-Different-Phenotype (%) [9]: 3%
Total Cell Count [9]: 422
Population Apoptotic (%) [10]: 91%
Population Fragmented Nuclei (%) [10]: 26%
Population Healthy Nuclei (%) [10]: 61%
Population Hoechst High Intensity Objects (%) [10]: 4%
Population Membrane Permeable-Phenotype (%) [10]: 12%
Population Mitochondria Different-Phenotype (%) [10]: 5%
Population Mitotic Cells (%) [10]: 8%
Population Normal (%) [10]: 95%
Population Pyknosed Nuclei (%) [10]: 12%
Population Tubulin-Different-Phenotype (%) [10]: 6%
Total Cell Count [10]: 188
Population Apoptotic (%) [11]: 80%
Population Fragmented Nuclei (%) [11]: 19%
Population Healthy Nuclei (%) [11]: 70%
Population Hoechst High Intensity Objects (%) [11]: 2%
Population Membrane Permeable-Phenotype (%) [11]: 7%
Population Mitochondria Different-Phenotype (%) [11]: 2%
Population Mitotic Cells (%) [11]: 20%
Population Normal (%) [11]: 97%
Population Pyknosed Nuclei (%) [11]: 9%
Population Tubulin-Different-Phenotype (%) [11]: 4%
Total Cell Count [11]: 419
Population Apoptotic (%) [12]: 94%
Population Fragmented Nuclei (%) [12]: 13%
Population Healthy Nuclei (%) [12]: 78%
Population Hoechst High Intensity Objects (%) [12]: 1%
Population Mitochondria Different-Phenotype (%) [12]: 3%
Population Mitotic Cells (%) [12]: 5%
Population Normal (%) [12]: 98%
Population Pyknosed Nuclei (%) [12]: 7%
Population Tubulin-Different-Phenotype (%) [12]: 6%
Total Cell Count [12]: 242
